In ChEMBL document CHEMBL5329172, “Chloroacetamide fragment library screening identifies new scaffolds for covalent inhibition of the TEAD·YAP1 interaction” (RSC Med Chem, 2023):
Activity calls are given as the source filed them. No cut-off for these calls is given here.

Assays:
[1] = target: T1, YAP1-TEAD4 (Homo sapiens) (UniProt P46937+Q15561); assay: (§1) Covalent inhibition of GST-tagged TEAD4 (217 to 434 residues) (unknown origin) expressed in Escherichia coli BL21 (DE3) cells/FAM-labelled YAP1 (60 to 99 residues)(unknown origin) protein-protein interaction assessed as protein-compound adduct formation at 100 uM incubated for 24 hrs at 4 degree C followed by mass spectrometry analysis
Method in brief: (§2)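 Intact-protein MS: 2.5 μM protein (TEAD4 217–434 with GST cleaved, TEAD4C367S, TEAD1 209–426, TEAD2 217–447 or TEAD3 210–427) incubated with 100 μM compound in PBS for 24 h at 4 °C. Samples were centrifuged to remove precipitate, desalted on a C3 reverse-phase column with a water/acetonitrile 0.1% formic acid gradient, and masses were read by Q-TOF. Adduct peaks were reported as percent.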

[2] = target: T1, YAP1-TEAD4 (Homo sapiens); assay: as §1, with “assessed as second protein-compound adduct” for “assessed as protein-compound adduct”; method in brief: as §2
YAP1-TEAD4 = YAP1-TEAD4 (Homo sapiens, UniProt Q15561); assay: (§3) Inhibition of GST-tagged TEAD4 (217 to 434 residues) (unknown origin) expressed in Escherichia coli BL21 (DE3) cells/FAM-labelled YAP1 (60 to 99 residues)(unknown origin) protein-protein interaction preincubated for 24 hrs at 4 degree C with TEAD4 followed by fluorescent labelled YAP1 addition by fluorescence polarization assay
Method in brief: (§4)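 FP: 64 nM TEAD4, TEAD4C367S, TEAD2 or TEAD3, or 250 nM TEAD1, was preincubated with compound for 24 h at 4 °C in PBS with 0.01% Triton X-100. FAM-YAP1 60–99 peptide (disulfide-crosslinked) was then added at 16 nM final. Polarization was read at ex 485/em 535 nm. Percent inhibition was taken relative to no-compound and no-protein controls. The single-point primary screen used 50 μM.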

[3] = target: T1, YAP1-TEAD4 (Homo sapiens); assay: as §3, with “interaction assessed as maximum inhibition at 50 uM” for “interaction”; method in brief: as §4
Homo sapiens [4] = species on record: Homo sapiens; assay: as §3, with “TEAD4 C367S mutant” for “TEAD4 (217 to 434 residues)”, “TEAD4 C367S mutant” for “TEAD4”; method in brief: as §4
S2 = assay: Inhibition of uPAR (unknown origin) expressed in S2 cells/FAM-labelled alpha-helical peptide AE-147 (unknown origin) protein-protein interaction preincubated for 24 hrs at 4 degree C with uPAR followed by fluorescent labelled AE-147 addition by fluorescence polarization assay; settings: Homo sapiens
Method in brief: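 Counter-screen FP: 250 nM uPAR lacking the GPI anchor (from S2 cells) was preincubated with compound for 24 h at 4 °C in PBS with 0.01% Triton X-100. AE-147-FAM peptide was then added at 100 nM final and polarization read at ex 485/em 535 nm.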

Homo sapiens [5] = species on record: Homo sapiens; assay: as §1, with “C367S mutant” for “(217 to 434 residues)”, “(DE3)/FAM-labelled” for “(DE3) cells/FAM-labelled”; method in brief: as §2
[6] = target: T1, YAP1-TEAD4 (Homo sapiens); assay: as §1, with “assessed as additional protein-compound adduct” for “assessed as protein-compound adduct”; method in brief: as §2

YAP1-TEAD4, sequence (P46937 whole entry, the tested form may be a part): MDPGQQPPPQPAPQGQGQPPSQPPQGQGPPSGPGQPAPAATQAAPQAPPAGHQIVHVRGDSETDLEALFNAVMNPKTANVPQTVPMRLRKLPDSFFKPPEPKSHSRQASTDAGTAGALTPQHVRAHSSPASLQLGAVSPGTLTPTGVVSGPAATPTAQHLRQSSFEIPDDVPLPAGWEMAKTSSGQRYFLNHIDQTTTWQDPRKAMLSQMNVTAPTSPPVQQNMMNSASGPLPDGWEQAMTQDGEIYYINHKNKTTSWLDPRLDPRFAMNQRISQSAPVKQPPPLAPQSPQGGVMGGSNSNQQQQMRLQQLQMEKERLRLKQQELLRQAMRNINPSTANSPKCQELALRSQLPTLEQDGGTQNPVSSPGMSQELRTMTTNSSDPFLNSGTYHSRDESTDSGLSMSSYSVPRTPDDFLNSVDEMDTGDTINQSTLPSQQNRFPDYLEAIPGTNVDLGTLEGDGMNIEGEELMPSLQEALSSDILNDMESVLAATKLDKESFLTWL
YAP1-TEAD4, sequence (Q15561 whole entry, the tested form may be a part): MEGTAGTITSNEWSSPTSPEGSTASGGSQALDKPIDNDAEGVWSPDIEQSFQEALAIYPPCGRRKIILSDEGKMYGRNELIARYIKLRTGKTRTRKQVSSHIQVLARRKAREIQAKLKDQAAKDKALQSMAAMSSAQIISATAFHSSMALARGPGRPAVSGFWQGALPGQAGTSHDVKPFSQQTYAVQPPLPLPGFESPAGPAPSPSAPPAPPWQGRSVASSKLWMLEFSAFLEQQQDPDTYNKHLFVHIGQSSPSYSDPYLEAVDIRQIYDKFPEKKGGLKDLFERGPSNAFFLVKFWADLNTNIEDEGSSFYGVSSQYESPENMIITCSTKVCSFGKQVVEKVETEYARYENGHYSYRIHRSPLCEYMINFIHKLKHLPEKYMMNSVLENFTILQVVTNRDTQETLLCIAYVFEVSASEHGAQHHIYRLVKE

Row | SMILES | percent protein-compound adduct formation [1] [%] | percent second protein-compound adduct [2] [%] | IC50 (YAP1-TEAD4) [µM] | Imax [3] [%] | inhibition (Homo sapiens [4]) | inhibition (S2) | inhibition (Homo sapiens [5]) | percent protein-compound adduct formation [6] [%]
1 | O=C(CCl)N1N=C(c2cccs2)CC1c1cccs1 (stereo not drawn) | 45 | 9 | 4.7 | 46 | inactive | inactive | inactive | –
2 | COc1ccc(C2=NN(C(=O)CCl)C(c3nc4ccccc4[nH]3)C2)cc1 (stereo not drawn) | 38 | 30 | 5.8 | 45 | inactive | inactive | inactive | –
3 | Cc1ccc(S(=O)(=O)N2CCN(C(=O)CCl)C2)cc1 | 75 | 25 | 1.9 | 49 | inactive | inactive | – | –
4 | COc1ccc(C(C(=O)NC2CCCCCC2)N(Cc2ccccc2)C(=O)CCl)cc1 (stereo not drawn) | 31 | – | 7.4 | 49 | inactive | inactive | inactive | –
5 | COc1ccc(CN(C(=O)CCl)C(C(=O)NC2CCCCC2)c2cccs2)cc1 (stereo not drawn) | 12 | 20 | 13 | 67 | inactive | inactive | inactive | 30
6 | O=C(CCl)N1CCN(S(=O)(=O)/C=C/c2ccccc2)CC1 | 73 | – | 4.9 | 49 | inactive | inactive | – | –
7 | COc1ccc(N(C(=O)CCl)C(C(=O)NCCc2ccccc2)c2cccs2)cc1Cl (stereo not drawn) | 51 | 12 | 1.1 | 39 | inactive | inactive | inactive | 15
8 | Cc1ccc2c(c1)c1c3n2CCN(C(=O)CCl)C3CCC1 (stereo not drawn) | 29 | 30 | 2 | 50 | inactive | inactive | – | 30
9 | Cc1ccc(C2CC(c3cccs3)=NN2C(=O)CCl)cc1 (stereo not drawn) | 27 | – | 3.8 | 41 | inactive | inactive | inactive | –
10 | O=C(NCCc1ccccc1)C(c1cccs1)N(C(=O)CCl)c1ccc(Cl)cc1 (stereo not drawn) | 15 | – | 4 | 40 | inactive | inactive | inactive | –
11 | COc1ccc(C(C(=O)NC2CCCCCC2)N(Cc2cccs2)C(=O)CCl)cc1 (stereo not drawn) | 32 | – | 4.8 | 41 | inactive | inactive | inactive | –
12 | O=C(CCl)N1N=C(c2ccc(Cl)cc2)CC1c1ccco1 (stereo not drawn) | 64 | 18 | 6 | 62 | inactive | inactive | inactive | –
13 | COc1ccc(C(C(=O)NCCc2ccccc2)N(Cc2cccs2)C(=O)CCl)cc1 (stereo not drawn) | 47 | – | 10.5 | 42 | inactive | inactive | inactive | –
14 | O=C(CCl)N1N=C(c2ccc(Br)cc2)CC1c1ccc(F)cc1 (stereo not drawn) | 27 | – | 1.5 | 41 | inactive | inactive | inactive | –
15 | COc1ccc(C2=NN(C(=O)CCl)C(c3cccc(OC)c3OC)C2)cc1 (stereo not drawn) | 42 | – | 1.1 | 39 | inactive | inactive | inactive | –
16 | COc1ccc(C(C(=O)NC2CCCCCC2)N(Cc2ccc(C)cc2)C(=O)CCl)cc1 (stereo not drawn) | 25 | – | 4.4 | 36 | inactive | inactive | inactive | –
17 | COc1ccc(CN(C(=O)CCl)C(C(=O)NC2CCCCCC2)c2ccc(OC)cc2)cc1 (stereo not drawn) | 37 | – | 5.5 | 45 | inactive | inactive | inactive | –
18 | O=C(CCl)N1N=C2/C(=C/c3ccco3)CCCC2C1c1ccco1 (stereo not drawn) | 32 | 10 | 7.8 | 67 | inactive | inactive | inactive | –
19 | Cc1ccc(S(=O)(=O)N2CCN(C(=O)CCl)CC2)cc1C | 38 | – | 22.8 | 48 | inactive | inactive | – | –
20 | Cc1ccc(S(=O)(=O)N2CCN(C(=O)CCl)C2c2ccccc2)cc1 (stereo not drawn) | 52 | 23 | < 1 | 50 | inactive | inactive | – | –
21 | O=C(CCl)N1CCN(S(=O)(=O)c2ccc(Cl)cc2[N+](=O)[O-])CC1 | 54 | 31 | – | – | inactive | inactive | – | –
22 | O=C(CCl)N1N=C(c2ccccc2)CC1c1ccccc1 (stereo not drawn) | 38 | 21 | 5.9 | 52 | inactive | inactive | inactive | –
